Data from article PMC10053980 (ACS infectious diseases, 2023).
Like-named read-outs stand apart in the source and are kept apart here.

Experiments:
in vitro = in vitro ADME; settings: human, microsomes
[1] = system: PfCARL^S1057T (S)-SW703-resistant Dd2 clones; test: Asexual blood-stage EC50; type: cell-based, Plasmodium falciparum
[2] = system: PfCARL^L1073I C2 clone beta (Polδ mutant); test: Asexual blood-stage EC50; type: cell-based, Plasmodium falciparum; settings: for EC50: Plasmodium falciparum
7G8 = test: [3H]-hypoxanthine incorporation assay, cross-resistance panel; type: cell-based, Plasmodium falciparum
K1 = test: as above; type: cell-based, Plasmodium falciparum
PfD10 attB + yDHODH = test: Asexual blood-stage growth inhibition; type: cell-based, Plasmodium falciparum; settings: Saccharomyces cerevisiae, read-out: PfD10 attB + yDHODH EC50
Summary of the method: (§1)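 Ring-stage parasites (2% hematocrit, 0.5% parasitemia, final DMSO 0.5%) were exposed to a concentration range for 72 h at 37 °C, 5% CO2. Plates were frozen for at least 16 h and thawed, then SYBR Green lysis buffer was added. Fluorescence was read at 485 nm excitation and 535/528 nm emission. DSM265 (0.8–100 nM) served as plate control. EC50 came from four-parameter nonlinear regression, in technical triplicates with at least 3 biological replicates.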

[3] = system: PfCARL^I1139K (KAF156-selected); test: [3H]-hypoxanthine incorporation assay, cross-resistance panel; type: cell-based, Plasmodium falciparum; settings: PfCARL^I1139K relative to parent line Dd2
Summary of the method: (§2)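 Cross-resistance was measured by a modified [3H]-hypoxanthine incorporation assay. Fold differences for lab-generated resistant lines are relative to the Dd2 parent. Values are means from two independent experiments.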

HepG2 cytotoxicity = type: cell-based; settings: human, HepG2 cells
Summary of the method: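 HepG2 cells (600 per well) in EMEM with 5% heat-inactivated FBS and 2 mM glutamine received test compound and were incubated 72 h at 37 °C, 5% CO2. Viability was read by CellTiter Glo (intracellular ATP). CD437 and methotrexate served as positive controls. Two biological runs, each in technical triplicate.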

PfD10 attB = test: Asexual blood-stage growth inhibition; type: cell-based; settings: Plasmodium falciparum, read-out: PfD10 attB EC50
Summary of the method: as §1

[4] = system: P. falciparum strain 3D7A; test: Two color flow cytometry rate of kill assay; type: cell-based, Plasmodium falciparum; settings: 0, 24 or 48 h exposure at 10X EC50; compared with chloroquine and artesunate
physchem = type: physicochemical; settings: kinetic from dmso stock
Dd2-Polδ (parent) = test: Asexual blood-stage EC50; type: cell-based; settings: Plasmodium falciparum, DD2, read-out: (S)-SW703 EC50
Summary of the method: as §1

[5] = system: PfeEF2^Y186N (DDD107498-resistant); test: [3H]-hypoxanthine incorporation assay, cross-resistance panel; type: cell-based, Plasmodium falciparum
RF12 (PH-1263-C) = test: as above; type: cell-based, Plasmodium falciparum
[6] = system: PfACT^Q116K (S)-SW703-resistant Dd2 clone; test: Asexual blood-stage EC50; type: cell-based, Plasmodium falciparum; settings: for EC50: Plasmodium falciparum
Summary of the method: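 Cloned resistant parasites were exposed to test compound or KAF156 over a concentration range for 72 h at 37 °C (2% hematocrit, 0.5% parasitemia, 0.5% DMSO). Freeze–thaw was followed by SYBR Green lysis and fluorescence at 485/535 or 528 nm. EC50 was fitted by four-parameter regression. Fold shift is relative to the Dd2 parent. Technical triplicates, at least three independent experiments.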

[7] = system: PfPI4K^S743T (MMV390048-resistant); test: [3H]-hypoxanthine incorporation assay, cross-resistance panel; type: cell-based, Plasmodium falciparum
TM90C2B = test: as above; type: cell-based, Plasmodium falciparum
[8] = system: PfCARL^Q821H (S)-SW703-resistant Dd2 clones; test: Asexual blood-stage EC50; type: cell-based, Plasmodium falciparum
[9] = system: PfCytB^I22L (ELQ300-resistant); test: [3H]-hypoxanthine incorporation assay, cross-resistance panel; type: cell-based, Plasmodium falciparum
[10] = system: P. berghei liver stage (Pb-Luc sporozoites); test: Liver stage activity assay; type: cell-based; settings: Plasmodium berghei, read-out: Liver-stage EC50
NF54 = test: [3H]-hypoxanthine incorporation assay, cross-resistance panel; type: cell-based; settings: Plasmodium falciparum, NF54, read-out: (S)-SW703 EC50
[11] = system: P. falciparum 3D7 (Pf3D7); test: Asexual blood-stage growth inhibition; type: cell-based; settings: Plasmodium falciparum, 3D7, 72 h, read-out: Pf3D7 EC50
Dd2 = test: [3H]-hypoxanthine incorporation assay, cross-resistance panel; type: cell-based, Plasmodium falciparum
[12] = system: PfDHODH (DSM265-resistant); test: [3H]-hypoxanthine incorporation assay, cross-resistance panel; type: cell-based, Plasmodium falciparum
Summary of the method: as §2

[13] = system: P. falciparum Dd2 (PfDd2, parent); test: Asexual blood-stage growth inhibition; type: cell-based; settings: Plasmodium falciparum
[14] = system: PfCARL^L830I (S)-SW703-resistant Dd2 clones; test: Asexual blood-stage EC50; type: cell-based, Plasmodium falciparum
[15] = system: P. falciparum strain NF54 stage V gametocytes, female gametes; test: Dual gamete formation assay; type: cell-based; settings: Plasmodium falciparum, NF54, read-out: Inhibition of female gamete formation
[16] = system: P. falciparum strain NF54 stage V gametocytes, male gametes; test: Dual gamete formation assay; type: cell-based, Plasmodium falciparum; settings: 1 μM, 48 h
[17] = system: PfACT^S242* CRISPR mutant; settings: cited from earlier work
PfCARL L1073Q mutants = settings: cited from earlier work
[18] = Flask 3 clone D11, PfCARL^S1057T, vs Dd2 parent
[19] = Plasmodium falciparum, read-out: (S)-SW703 EC50
[20] = Flask 4 clone F2, PfACT^Q116K, vs Dd2 parent
[21] = Flask 2 clone F3, PfCARL^Q821H, vs Dd2 parent
[22] = Flask 1 clone B4, PfCARL^L830I, vs Dd2 parent

**Q.** Which results are given for `Cc1cccc(C)c1CC1CN(C(=O)[C@@H](N)Cc2ccc(O)cc2)C1` [(S)-SW703, (S)-2-amino-1-(3-(2,6-dimethylbenzyl)azetidin-1-yl)-3-(4-hydroxyphenyl)propan-1-one]?
**A.** microsomal CLint (in vitro): 197 µL/min/mg; (S)-SW703 EC50 fold shift ([1]; Flask 1 clone G3, PfCARL^S1057T, vs Dd2 parent): 12 fold; (S)-SW703 EC50 fold shift [1, 18]: 15 fold; (S)-SW703 EC50 fold shift ([1]; Flask 3 clone G5, PfCARL^S1057T, vs Dd2 parent): 16 fold; (S)-SW703 EC50 fold shift ([1]; Flask 4 clone D4, PfCARL^S1057T, vs Dd2 parent): 12 fold; (S)-SW703 EC50 fold shift ([1]; Flask 4 clone G3, PfCARL^S1057T, vs Dd2 parent): 14 fold; (S)-SW703 EC50 fold shift ([2]; C2 clone beta, PfCARL^L1073I, vs Dd2-Polδ parent): 9.5 fold; EC50 ([2]; read-out: (S)-SW703 EC50): 8800 ± 1200 nM; (S)-SW703 EC50 fold shift (7G8; 7G8 relative to NF54): 1.2 fold; EC50 (7G8; [19]): 410 ± 32 nM; (S)-SW703 EC50 fold shift (K1; K1 relative to NF54): 1.0 fold; EC50 (K1; [19]): 350 ± 39 nM; EC50 (PfD10 attB + yDHODH): 1300 nM; (S)-SW703 EC50 fold shift [3]: > 16.6 fold; CC50 at 72 h (HepG2 cytotoxicity): > 50000 nM; EC50 (PfD10 attB): 1500 nM; Rate of kill (killing kinetics) [4]: fast-killing mechanism; solubility (physchem; pH 2, simulated gastric fluid): > 34 µg/mL; solubility (physchem; pH 6.5, aqueous buffer): > 34 µg/mL; EC50 (Dd2-Polδ (parent)): 930 ± 110 nM; (S)-SW703 EC50 fold shift ([5]; PfeEF2^Y186N relative to parent line Dd2): 0.91 fold; EC50 ([5]; {}): 270 ± 25 nM; EC50 (RF12 (PH-1263-C); [19]): 370 ± 10 nM; (S)-SW703 EC50 fold shift (RF12 (PH-1263-C); RF12 relative to NF54): 1.1 fold; (S)-SW703 EC50 fold shift [6, 20]: 2.3 fold; EC50 ([6]; DD2, read-out: (S)-SW703 EC50): 1900 ± 240 nM; (S)-SW703 EC50 fold shift ([7]; PfPI4K^S743T relative to parent line Dd2): 0.97 fold; EC50 ([7]; {}): 290 ± 42 nM; EC50 (TM90C2B; Plasmodium falciparum, TM90C2B, read-out: (S)-SW703 EC50): 370 ± 41 nM; (S)-SW703 EC50 fold shift (TM90C2B; TM90C2B relative to NF54): 1.1 fold; (S)-SW703 EC50 fold shift [8, 21]: 52 fold; (S)-SW703 EC50 fold shift ([8]; Flask 3 clone D7, PfCARL^Q821H, vs Dd2 parent): 60 fold; (S)-SW703 EC50 fold shift ([9]; PfCytB^I22L relative to parent line Dd2): 0.75 fold; EC50 ([9]; {}): 230 ± 46 nM; EC50 [10]: 570 ± 210 nM; EC50 (NF54): 340 ± 36 nM; EC50 [11]: 780 ± 92 nM; (S)-SW703 EC50 fold shift (Dd2; Dd2 relative to NF54): 0.88 fold; EC50 (Dd2; Plasmodium falciparum, DD2, read-out: (S)-SW703 EC50): 300 ± 31 nM; (S)-SW703 EC50 fold shift ([12]; PfDHODH relative to parent line Dd2): 0.95 fold; EC50 ([12]; Plasmodium falciparum, DSM265, read-out: (S)-SW703 EC50): 290 ± 9 nM; EC50 ([13]; DD2, 72 h, read-out: PfDd2 EC50): 810 ± 150 nM; (S)-SW703 EC50 fold shift [14, 22]: 31 fold; (S)-SW703 EC50 fold shift ([14]; Flask 1 clone F9, PfCARL^L830I, vs Dd2 parent): 31 fold; (S)-SW703 EC50 fold shift ([14]; Flask 2 clone C5, PfCARL^L830I, vs Dd2 parent): 32 fold; (S)-SW703 EC50 fold shift ([14]; Flask 2 clone E8, PfCARL^L830I, vs Dd2 parent): 27 fold; inhibition at 1 µM [15]: 1.2 ± 1.7%; Inhibition of male gamete formation [16]: 18.3%

**Q.** With `CC1(C)c2nc(-c3ccc(F)cc3)c(Nc3ccc(Cl)cc3)n2CCN1C(=O)CN` [GNF179] as the compound, how does the “resistance conferred by PfACT^S242* CRISPR mutant” value [17] read?
**A.** high-level resistance

**Q.** What about the “resistance conferred by PfCARL L1073Q” value (PfCARL L1073Q mutants) of the same compound?
**A.** did not confer resistance

**Q.** And the “fold resistance of parasites bearing PfCARL^Q821H mutations” value ([8]; cross-resistance of (S)-SW703-resistant clones)?
**A.** about 5 fold

**Q.** Which results are given for `CC1(C)c2nc(-c3ccc(F)cc3)c(Nc3ccc(F)cc3)n2CCN1C(=O)CN` [KAF156, reference compound]?
**A.** KAF156 EC50 fold shift [1, 18]: 1.5 fold; EC50 ([1]; Plasmodium falciparum, DD2, read-out: KAF156 EC50, Flask 3 clone D11, PfCARL^S1057T): 18 ± 1.8 nM; EC50 ([2]; read-out: KAF156 EC50): 16 ± 2.7 nM; resistance conferred by PfACT^S242* CRISPR mutant [17]: high-level resistance; resistance conferred by PfCARL L1073Q (PfCARL L1073Q mutants): did not confer resistance; KAF156 EC50 fold shift [6, 20]: 1.8 fold; EC50 ([6]; DD2, read-out: KAF156 EC50): 22 ± 4.5 nM; KAF156 EC50 fold shift [8, 21]: 4.7 fold; EC50 ([8]; Plasmodium falciparum, DD2, read-out: KAF156 EC50, Flask 2 clone F3, PfCARL^Q821H): 57 ± 6.6 nM; EC50 ([13]; DD2, read-out: KAF156 EC50): 12 ± 1.7 nM; KAF156 EC50 fold shift [14, 22]: 1.8 fold; EC50 ([14]; Plasmodium falciparum, DD2, read-out: KAF156 EC50, Flask 1 clone B4, PfCARL^L830I): 22 ± 3.4 nM
